From ChEMBL document CHEMBL4190262, “Tuning of β-glucosidase and α-galactosidase inhibition by generation and in situ screening of a library of pyrrolidine-triazole hybrid molecules” (Eur J Med Chem, 2017)
One block for each compound: values may come before it. Activity calls are given as the source filed them. The rule behind the calls is not given here.

Columns and labels:
[1] = target: Beta-galactosidase (Escherichia coli) (UniProt Q8VNN2); assay: Inhibition of Escherichia coli beta-galactosidase at 1 mM using p-nitrophenyl glycopyranoside preincubated for 5 mins followed by substrate addition measured after 20 mins by visible absorption spectroscopic method relative to control
Chain of Beta-galactosidase (Escherichia coli) (Q8VNN2 whole entry, looked up): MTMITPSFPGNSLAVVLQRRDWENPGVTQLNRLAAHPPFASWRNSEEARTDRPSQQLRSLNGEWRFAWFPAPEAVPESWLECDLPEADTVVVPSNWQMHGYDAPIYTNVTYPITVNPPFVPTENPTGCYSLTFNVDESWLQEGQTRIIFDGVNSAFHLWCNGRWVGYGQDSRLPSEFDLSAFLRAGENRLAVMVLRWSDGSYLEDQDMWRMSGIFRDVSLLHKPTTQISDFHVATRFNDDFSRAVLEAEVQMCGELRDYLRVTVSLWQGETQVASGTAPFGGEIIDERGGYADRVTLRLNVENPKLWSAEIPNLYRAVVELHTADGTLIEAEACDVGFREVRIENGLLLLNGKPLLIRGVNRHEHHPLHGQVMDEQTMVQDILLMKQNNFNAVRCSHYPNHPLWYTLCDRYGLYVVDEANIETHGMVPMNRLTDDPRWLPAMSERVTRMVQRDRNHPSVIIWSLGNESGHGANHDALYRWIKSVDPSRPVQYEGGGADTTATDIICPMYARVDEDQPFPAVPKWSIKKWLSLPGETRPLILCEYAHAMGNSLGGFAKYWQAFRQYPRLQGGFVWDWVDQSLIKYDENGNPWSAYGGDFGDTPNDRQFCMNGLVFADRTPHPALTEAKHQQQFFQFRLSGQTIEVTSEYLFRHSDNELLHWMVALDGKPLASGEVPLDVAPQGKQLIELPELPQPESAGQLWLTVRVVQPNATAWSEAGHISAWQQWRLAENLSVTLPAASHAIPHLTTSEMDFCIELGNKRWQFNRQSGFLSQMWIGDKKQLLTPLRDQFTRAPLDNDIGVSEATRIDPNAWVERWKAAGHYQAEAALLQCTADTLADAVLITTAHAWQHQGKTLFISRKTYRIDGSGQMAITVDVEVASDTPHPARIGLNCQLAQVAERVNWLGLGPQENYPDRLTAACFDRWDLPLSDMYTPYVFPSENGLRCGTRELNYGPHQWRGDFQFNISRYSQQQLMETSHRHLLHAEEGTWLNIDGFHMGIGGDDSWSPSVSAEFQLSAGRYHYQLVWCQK
How it was run: (§1)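 Test compound at 1 mM in well. Mix: 0.01–0.5 units/mL enzyme plus 10 mM p-nitrophenyl glycopyranoside (aqueous solution), buffered to the enzyme's optimal pH. Enzyme and inhibitor preincubated 5 min at rt. Substrate then added and incubated 20 min at 37 °C. Stopped with sodium borate (pH 9.8). p-Nitrophenolate read at 405 nm. Duplicates averaged.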

Bos taurus = organism: Bos taurus; assay: Inhibition of bovine kidney alpha-L-fucosidase at 1 mM using p-nitrophenyl glycopyranoside preincubated for 5 mins followed by substrate addition measured after 20 mins by visible absorption spectroscopic method relative to control; how it was run: as §1
[2] = target: Alpha-galactosidase (Coffea arabica) (UniProt Q42656); assay: Inhibition of coffee beans alpha-galactosidase at 1 mM using p-nitrophenyl glycopyranoside preincubated for 5 mins followed by substrate addition measured after 20 mins by visible absorption spectroscopic method relative to control; how it was run: as §1
Chain of Alpha-galactosidase (Coffea arabica) (Q42656 16-378 limits assumed): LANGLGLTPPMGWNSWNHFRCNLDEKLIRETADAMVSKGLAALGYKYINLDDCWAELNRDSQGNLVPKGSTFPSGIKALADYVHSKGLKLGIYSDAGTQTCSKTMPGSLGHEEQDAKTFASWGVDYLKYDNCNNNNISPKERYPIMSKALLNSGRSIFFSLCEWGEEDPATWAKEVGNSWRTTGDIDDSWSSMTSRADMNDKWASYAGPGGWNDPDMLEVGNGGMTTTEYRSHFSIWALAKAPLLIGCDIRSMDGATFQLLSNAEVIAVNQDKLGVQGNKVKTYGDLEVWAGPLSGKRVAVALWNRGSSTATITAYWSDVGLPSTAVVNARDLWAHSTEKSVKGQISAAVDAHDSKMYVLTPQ

[3] = target: T1, Beta-galactosidase (Aspergillus oryzae) (UniProt B7VU80); assay: Inhibition of Aspergillus oryzae beta-galactosidase at 1 mM using p-nitrophenyl glycopyranoside preincubated for 5 mins followed by substrate addition measured after 20 mins by visible absorption spectroscopic method relative to control; how it was run: as §1
T1 sequence (whole entry): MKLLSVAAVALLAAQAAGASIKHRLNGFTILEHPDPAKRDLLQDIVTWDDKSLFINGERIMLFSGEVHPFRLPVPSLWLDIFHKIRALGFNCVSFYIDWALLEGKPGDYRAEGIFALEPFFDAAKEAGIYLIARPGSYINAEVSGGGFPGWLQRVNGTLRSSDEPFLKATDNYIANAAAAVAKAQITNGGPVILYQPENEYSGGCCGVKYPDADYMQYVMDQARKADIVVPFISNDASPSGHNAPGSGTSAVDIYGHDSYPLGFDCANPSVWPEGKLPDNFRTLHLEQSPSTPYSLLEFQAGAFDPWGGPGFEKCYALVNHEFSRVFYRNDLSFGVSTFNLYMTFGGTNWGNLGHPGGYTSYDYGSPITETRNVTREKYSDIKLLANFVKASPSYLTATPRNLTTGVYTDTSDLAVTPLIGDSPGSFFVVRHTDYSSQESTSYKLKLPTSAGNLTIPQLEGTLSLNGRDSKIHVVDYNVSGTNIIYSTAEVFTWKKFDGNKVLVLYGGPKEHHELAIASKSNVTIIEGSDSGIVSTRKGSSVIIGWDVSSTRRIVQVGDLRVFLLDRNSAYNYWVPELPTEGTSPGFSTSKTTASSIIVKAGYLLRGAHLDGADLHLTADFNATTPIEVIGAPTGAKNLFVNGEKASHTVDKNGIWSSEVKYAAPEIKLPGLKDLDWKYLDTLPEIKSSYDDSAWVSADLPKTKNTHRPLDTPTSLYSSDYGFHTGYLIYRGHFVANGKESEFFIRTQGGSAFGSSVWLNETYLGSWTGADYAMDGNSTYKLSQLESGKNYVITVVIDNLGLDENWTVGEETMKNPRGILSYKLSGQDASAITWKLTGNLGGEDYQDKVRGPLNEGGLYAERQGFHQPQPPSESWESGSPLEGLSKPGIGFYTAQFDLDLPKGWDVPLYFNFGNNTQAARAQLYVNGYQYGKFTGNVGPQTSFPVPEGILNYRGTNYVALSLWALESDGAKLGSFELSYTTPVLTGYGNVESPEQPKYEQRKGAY

Saccharomyces cerevisiae = assay: Inhibition of yeast alpha glucosidase at 1 mM using p-nitrophenyl glycopyranoside preincubated for 5 mins followed by substrate addition measured after 20 mins by visible absorption spectroscopic method relative to control; how it was run: as §1
Oryza sativa = assay: Inhibition of rice alpha-glucosidase at 1 mM using p-nitrophenyl glycopyranoside preincubated for 5 mins followed by substrate addition measured after 20 mins by visible absorption spectroscopic method relative to control; how it was run: as §1
Aspergillus niger = assay: Inhibition of Aspergillus niger amyloglucosidase at 1 mM using p-nitrophenyl glycopyranoside preincubated for 5 mins followed by substrate addition measured after 20 mins by visible absorption spectroscopic method relative to control; how it was run: as §1
Prunus dulcis [4] = assay: Inhibition of almond beta-glucosidase at 1 mM using p-nitrophenyl glycopyranoside preincubated for 5 mins followed by substrate addition measured after 20 mins by visible absorption spectroscopic method relative to control; how it was run: as §1
[5] = target: T2, Alpha-mannosidase (Canavalia ensiformis) (UniProt C0HJB3); assay: Inhibition of jack bean alpha-mannosidase at 1 mM using p-nitrophenyl glycopyranoside preincubated for 5 mins followed by substrate addition measured after 20 mins by visible absorption spectroscopic method relative to control; how it was run: as §1
T2 sequence (whole entry): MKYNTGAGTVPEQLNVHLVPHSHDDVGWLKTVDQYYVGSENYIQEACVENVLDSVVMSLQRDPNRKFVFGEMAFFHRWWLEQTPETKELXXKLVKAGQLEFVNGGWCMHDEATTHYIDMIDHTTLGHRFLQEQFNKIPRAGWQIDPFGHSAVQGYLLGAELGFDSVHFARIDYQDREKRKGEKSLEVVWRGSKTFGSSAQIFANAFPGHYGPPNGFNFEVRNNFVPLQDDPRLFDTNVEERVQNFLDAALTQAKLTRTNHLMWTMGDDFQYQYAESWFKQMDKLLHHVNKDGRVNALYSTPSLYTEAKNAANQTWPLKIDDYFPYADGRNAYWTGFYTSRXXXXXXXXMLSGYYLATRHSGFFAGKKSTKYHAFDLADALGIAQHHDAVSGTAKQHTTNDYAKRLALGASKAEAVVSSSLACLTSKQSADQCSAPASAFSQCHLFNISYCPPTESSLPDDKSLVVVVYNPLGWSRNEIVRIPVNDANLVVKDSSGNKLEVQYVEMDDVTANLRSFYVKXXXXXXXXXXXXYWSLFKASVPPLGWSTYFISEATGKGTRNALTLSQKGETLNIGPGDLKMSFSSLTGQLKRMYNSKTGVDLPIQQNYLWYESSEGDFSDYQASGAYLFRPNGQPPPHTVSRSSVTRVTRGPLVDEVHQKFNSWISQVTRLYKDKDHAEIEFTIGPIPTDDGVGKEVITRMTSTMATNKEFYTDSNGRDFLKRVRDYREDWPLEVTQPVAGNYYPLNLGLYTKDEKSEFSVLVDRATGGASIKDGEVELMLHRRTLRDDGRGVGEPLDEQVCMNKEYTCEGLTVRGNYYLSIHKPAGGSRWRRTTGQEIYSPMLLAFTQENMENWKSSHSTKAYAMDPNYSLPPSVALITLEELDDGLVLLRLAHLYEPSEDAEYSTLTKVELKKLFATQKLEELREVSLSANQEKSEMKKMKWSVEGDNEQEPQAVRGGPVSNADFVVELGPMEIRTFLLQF

Cornu aspersum = assay: Inhibition of snail beta-mannosidase at 1 mM using p-nitrophenyl glycopyranoside preincubated for 5 mins followed by substrate addition measured after 20 mins by visible absorption spectroscopic method relative to control; how it was run: as §1
Canavalia ensiformis = assay: Inhibition of jack bean beta-N-acetylglucosaminidase at 1 mM using p-nitrophenyl glycopyranoside preincubated for 5 mins followed by substrate addition measured after 20 mins by visible absorption spectroscopic method relative to control; how it was run: as §1
Prunus dulcis [6] = assay: Inhibition of almond beta-glucosidase at 10 uM using p-nitrophenyl glycopyranoside preincubated for 5 mins followed by substrate addition measured after 20 mins by visible absorption spectroscopic method relative to control
How it was run: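 Crude click-reaction products screened in situ. Azide (final 15 mM) was reacted with each alkyne using sodium ascorbate/CuSO4 in tBuOH–H2O for 24 h at rt, then diluted with water. Tested at 10 μM per well, assuming quantitative conversion, against almond β-glucosidase at pH 5, 37 °C. p-Nitrophenyl glycoside read-out at 405 nm.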

Compound: [N-]=[N+]=NC[C@@H]1NC[C@@H](O)[C@H]1O
inhibition [1]: inactive | inhibition (Bos taurus): 33% | inhibition [2]: 44% | inhibition [3]: inactive | inhibition (Saccharomyces cerevisiae): inactive | inhibition (Oryza sativa): inactive | inhibition (Aspergillus niger): inactive | inhibition (Prunus dulcis [4]): inactive | inhibition [5]: 71% | inhibition (Cornu aspersum): inactive | inhibition (Canavalia ensiformis): inactive | inhibition (Prunus dulcis [6]): inactive

inhibition [1]: inactive | inhibition (Bos taurus): 15% | inhibition [2]: inactive | inhibition [3]: inactive | inhibition (Saccharomyces cerevisiae): inactive | inhibition (Oryza sativa): inactive | inhibition (Aspergillus niger): inactive | inhibition (Prunus dulcis [4]): 79% | inhibition [5]: 71% | inhibition (Cornu aspersum): inactive | inhibition (Canavalia ensiformis): 17%
Compound: O=C(NC[C@@H]1NC[C@@H](O)[C@H]1O)c1ccccc1

inhibition (Prunus dulcis [6]): inactive
Compound: COC(=O)c1cn(C[C@@H]2NC[C@@H](O)[C@H]2O)nn1

inhibition [1]: inactive | inhibition (Bos taurus): 21% | inhibition [2]: inactive | inhibition [3]: inactive | inhibition (Saccharomyces cerevisiae): inactive | inhibition (Oryza sativa): inactive | inhibition (Aspergillus niger): inactive | inhibition (Prunus dulcis [4]): inactive | inhibition [5]: 30% | inhibition (Cornu aspersum): inactive | inhibition (Canavalia ensiformis): inactive
Compound: O[C@@H]1[C@@H](c2cn(Cc3ccccc3)nn2)NC[C@@H]1O

inhibition (Prunus dulcis [6]): inactive
Compound: O[C@@H]1[C@H](O)CN[C@H]1Cn1cc(COc2ccccc2)nn1

inhibition (Prunus dulcis [6]): inactive
Compound: OCCOCc1cn(C[C@@H]2NC[C@@H](O)[C@H]2O)nn1

inhibition (Prunus dulcis [6]): inactive
Compound: O=C(NCc1cn(C[C@@H]2NC[C@@H](O)[C@H]2O)nn1)c1ccccc1

inhibition [1]: inactive | inhibition (Bos taurus): inactive | inhibition [2]: inactive | inhibition [3]: inactive | inhibition (Saccharomyces cerevisiae): inactive | inhibition (Oryza sativa): inactive | inhibition (Aspergillus niger): inactive | inhibition (Prunus dulcis [4]): 49% | inhibition [5]: 60% | inhibition (Cornu aspersum): inactive | inhibition (Canavalia ensiformis): inactive
Compound: O[C@H]1[C@@H](O)CN[C@@H]1Cn1cc(-c2ccccc2)nn1

inhibition (Prunus dulcis [6]): inactive
Compound: Cc1oc(CO)cc1C(=O)NCc1cn(C[C@@H]2NC[C@@H](O)[C@H]2O)nn1

inhibition (Prunus dulcis [6]): inactive
Compound: NCc1cn(C[C@@H]2NC[C@@H](O)[C@H]2O)nn1

inhibition (Prunus dulcis [6]): inactive
Compound: OCc1cn(C[C@@H]2NC[C@@H](O)[C@H]2O)nn1

inhibition (Prunus dulcis [6]): inactive
Compound: COc1ccc2cc(-c3cn(C[C@@H]4NC[C@@H](O)[C@H]4O)nn3)ccc2c1

inhibition [1]: inactive | inhibition (Bos taurus): inactive | inhibition [2]: 16% | inhibition [3]: inactive | inhibition (Saccharomyces cerevisiae): inactive | inhibition (Oryza sativa): inactive | inhibition (Aspergillus niger): 18% | inhibition (Prunus dulcis [4]): 74% | inhibition [5]: inactive | inhibition (Cornu aspersum): 45% | inhibition (Canavalia ensiformis): inactive
Compound: O[C@@H]1[C@H](O)CN[C@H]1CNC(=S)Nc1ccccc1

inhibition (Prunus dulcis [6]): inactive
Compound: Cc1ccc(S(=O)(=O)OCCOCCOCCOCCOCCOCCOCc2cn(C[C@@H]3NC[C@@H](O)[C@H]3O)nn2)cc1

inhibition (Prunus dulcis [6]): inactive
Compound: COc1ccc(-c2cn(C[C@@H]3NC[C@@H](O)[C@H]3O)nn2)cc1

inhibition [1]: inactive | inhibition (Bos taurus): 71% | inhibition [2]: inactive | inhibition [3]: inactive | inhibition (Saccharomyces cerevisiae): inactive | inhibition (Oryza sativa): inactive | inhibition (Aspergillus niger): inactive | inhibition (Prunus dulcis [4]): inactive | inhibition [5]: inactive | inhibition (Cornu aspersum): inactive | inhibition (Canavalia ensiformis): inactive
Compound: O[C@@H]1[C@H](O)CN[C@H]1c1cn(Cc2ccccc2)nn1

inhibition (Prunus dulcis [6]): inactive
Compound: OCCCc1cn(C[C@@H]2NC[C@@H](O)[C@H]2O)nn1

inhibition (Prunus dulcis [6]): inactive
Compound: CN(Cc1ccccc1)Cc1cn(C[C@@H]2NC[C@@H](O)[C@H]2O)nn1

inhibition (Prunus dulcis [6]): inactive
Compound: OCc1ccc(-c2cn(C[C@@H]3NC[C@@H](O)[C@H]3O)nn2)cc1

inhibition (Prunus dulcis [6]): inactive
Compound: O=C(O)CCCc1cn(C[C@@H]2NC[C@@H](O)[C@H]2O)nn1

inhibition (Prunus dulcis [6]): inactive
Compound: O[C@@H]1[C@H](O)CN[C@H]1Cn1cc(CC2CCCCC2)nn1

inhibition (Prunus dulcis [6]): inactive
Compound: O[C@@H]1[C@H](O)CN[C@H]1Cn1cc(C2(O)CCCCC2)nn1

inhibition (Prunus dulcis [6]): inactive
Compound: OCCOCCOCCOCCOCCOCCOCc1cn(C[C@@H]2NC[C@@H](O)[C@H]2O)nn1
